# How the values were obtained:
# [1] = cited from earlier work
# [2] = single administration at 1.0 mmol/kg in rats; cited from earlier work
# [3] = system: blood-brain barrier (BBB); test: In situ rat brain perfusion of Gd-DTPA, quantitative T1 mapping MRI; assay type: in vivo, Sprague-Dawley rats; details: Gd-DTPA 0.6 mmol/kg, brain-ventral
# Summary of the method: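 Adult male Sprague-Dawley rats (250–350 g). A 10-sec saline post-perfusion wash followed. Sacrificed animals underwent quantitative T1 mapping MRI at room temperature; R1 = 1/T1 was taken per brain region.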
# [4] = system: blood-brain barrier (BBB); details: cited from earlier work
compound,measurement,setting,value
"CC[C@@]1(O)C(=O)OCc2c1cc1n(c2=O)Cc2cc3ccccc3nc2-1 [CPT, camptothecin]",time of conversion to the CPT-carboxylate form,[1]; phosphate-buffered saline solution containing 4% human plasma,11 min
same,pH below which the lactone group is stable,"[1]; undergoes lactone hydrolysis to CPT-carboxylate at pH 7.4, no reference given",< 5.5
"O=C([O-])CN(CCN(CC(=O)[O-])CC(=O)O)CCN(CC(=O)[O-])CC(=O)O.[Gd+3] [Gd-DTPA, gadolinium-diethylenetriaminepentaacetate]",tolerability / organ toxicity,[2],well tolerated without any organ toxicity
same,"R1 values, Gd-DTPA in presence of HAV6 compared to Gd-DTPA and vehicle","[3]; HAV6 1.0 mM, olfactory bulb, hippocampus, cerebellum, deep-rostral, deep-caudal regions",more significantly increased R1 values
same,"R1 values, Gd-DTPA and vehicle compared to vehicle only","[3]; cortex, deep-caudal",increased R1 values
"Ac-SHAVSS-NH2 [HAV6, Ac-SHAVSS-NH2]",brain delivery of IRdye 800cw-PEG delivered 1 h after administration of peptide,[4]; 25 kDa IRdye 800cw-PEG,no enhancement of brain delivery
same,duration of BBB opening,[4]; Balb/c mice,less than 1 h

# — paper PMC4935662 (Molecular pharmaceutics, 2016)
